The record followed here is ChEMBL document CHEMBL2203169, “Effect of allyl sulfides from garlic essential oil on intracellular ca2+ levels in renal tubular cells” (J Nat Prod, 2012).

The source made the active and inactive calls. The calls are words filed in the database; no cut-off is given here.

Assay [1] concerns MDCK. Briefly: Cytotoxicity against MDCK cells assessed as decrease in cell viability after 16 hrs by tetrazolium salt WST-1 assay. It counts as functional, cell-based. The settings on record: Canis lupus familiaris. In short, it runs like this:
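MDCK cells plated at 1 × 10^4 per well and grown 24 h to 70% confluence, then exposed 16 h to compound (0–2 mM range). Cells washed, then incubated 2 h at 37 °C with WST-1; absorbance read at 450 nm. Values expressed as percent of vehicle control (0.1% DMSO). n = 5.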

The subject of assay [2] is MDCK. The experiment in a line: Cell cycle arrest in MDCK cells assessed as accumulation at S phase at 100 uM after 16 hrs by flow cytometric analysis (reference value: 24.5%). It counts as functional, Canis lupus familiaris. In general terms: Flow cytometry measures light scatter and fluorescence of single cells or particles in a stream.
The test system of assay [3] is MDCK. The experiment in a line: Cell cycle arrest in MDCK cells assessed as accumulation at G2/M phase at 100 uM after 16 hrs by flow cytometric analysis (reference value: 19.8%). Format: functional, Canis lupus familiaris.
Assay [4] has as its system MDCK. Briefly: Cell cycle arrest in MDCK cells assessed as accumulation at G1 phase at 100 uM after 16 hrs by flow cytometric analysis (reference value: 55.7%). Format: functional, Canis lupus familiaris.
Assay [5] concerns MDCK. The experiment in a line: Cell cycle arrest in MDCK cells assessed as accumulation at subG1 phase at 100 uM after 16 hrs by flow cytometric analysis (reference value: 0.5%). It counts as functional, Canis lupus familiaris.
The subject of assay [6] is MDCK. The experiment in a line: Induction of intracellular calcium level in MDCK cells at 50 uM by Fura-2 in presence of calcium relative to diallyl trisulfide. Format: functional. (Calcium flux is commonly read through the fluorescence of an indicator in the cells.)
Assay [7] has as its system MDCK. The experiment in a line: Induction of intracellular calcium level in MDCK cells at 100 uM assessed as calcium influx by Fura-2 in presence of calcium and 1 uM verapamil L-type calcium channel blocker. The settings on record: Canis lupus familiaris. Format: functional, cell-based. An outline of the steps:
(§1)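 Fura-2-loaded MDCK cells in Ca2+-containing medium at 25 °C, pretreated 1 min with the 1 μM L-type blocker before 100 μM compound was added at 30 s. Response taken as net area under the [Ca2+]i curve from 30 to 250 s, expressed as percent of unblocked control. Means ± SEM of five experiments.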

Assay [8] relates to MDCK. The experiment in a line: Induction of intracellular calcium level in MDCK cells at 100 uM assessed as calcium influx by Fura-2 in presence of calcium and 1 uM diltiazem L-type calcium channel blocker. The settings on record: Canis lupus familiaris. Format: functional, cell-based. In short, it runs like this: as §1
Assay [9] relates to MDCK. Briefly: Induction of intracellular calcium level in MDCK cells assessed as rise in fura-2 340/380 excitation signal ratio at 100 uM treated at 30 secs by Fura-2 in presence of extracellular calcium. It counts as functional, cell-based. The conditions noted are these: Canis lupus familiaris. In short, it runs like this:
(§2)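 Trypsinized cells recovered 1 h, then loaded with 2 μM fura-2/AM for 30 min at 25 °C. Cells washed and resuspended in Ca2+-containing medium (2 mM CaCl2, 2 mM HEPES, pH 7.4); 0.5 million cells/mL in a stirred cuvette at 25 °C. Compound added at 30 s and recorded to 250 s. Excitation at 340/380 nm, emission at 510 nm. Calibration used Triton X-100 then 10 mM EGTA; Kd 155 nM. n = 5.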

The subject of assay [10] is MDCK. The experiment in a line: Induction of intracellular calcium level in MDCK cells at 100 uM by Fura-2 in calcium free medium in presence of endoplasmic reticulum Ca2+-ATPase inhibitor thapsigargin. It counts as functional, cell-based. The settings on record: Canis lupus familiaris. In short, it runs like this:
(§3)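 Fura-2-loaded MDCK suspension (0.5 million cells/mL) in Ca2+-free medium, where CaCl2 was replaced by 0.1 mM EGTA; 25 °C, stirred cuvette. Signals recorded at 340/380 nm excitation and 510 nm emission every 1 s. Store depletion used 1 μM thapsigargin, applied before compound or after 220 s compound preincubation. Phospholipase C tests used 10 μM ATP and 2 μM U73122. [Ca2+]i calculated with Kd 155 nM. Means ± SEM, n = 5.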

Assay [11] deals with MDCK. The experiment in a line: Induction of intracellular calcium level in MDCK cells assessed as sustained phase at 100 uM within 250 secs by Fura-2 in presence of extracellular calcium. Format: functional, cell-based. The conditions noted are these: Canis lupus familiaris. An outline of the steps: as §2
In assay [12] the test system is MDCK. Briefly: Induction of intracellular calcium level in MDCK cells at 1 uM by Fura-2 in presence of extracellular calcium. The settings on record: Canis lupus familiaris.
Assay [13] deals with MDCK. The experiment in a line: Induction of intracellular calcium level in MDCK cells at 100 uM by Fura-2 in presence of calcium and 1 uM nicardipine L-type calcium channel blocker. Format: functional, cell-based. The settings on record: Canis lupus familiaris. An outline of the steps:
as §1

The test system of assay [14] is MDCK. Briefly: Induction of intracellular calcium level in MDCK cells at 100 uM by Fura-2 in presence of calcium and 10 nM phorbol myristate acetate protein kinase C activator. It counts as functional, cell-based. The conditions noted are these: Canis lupus familiaris. An outline of the steps:
(§4)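 Fura-2-loaded MDCK cells in Ca2+-containing medium (2 mM CaCl2, pH 7.4) at 25 °C, pretreated with 10 nM phorbol myristate acetate or 2 μM GF109203X before 100 μM compound. [Ca2+]i was read from the 340/380 nm fura-2 ratio. n = 5.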

Assay [15] relates to MDCK. The experiment in a line: Induction of intracellular calcium level in MDCK cells at 100 uM by Fura-2 in presence of calcium and 2 uM GF109203 X acetate protein kinase C inhibitor. Format: functional, cell-based. The conditions noted are these: Canis lupus familiaris. In short, it runs like this:
as §4

The test system of assay [16] is MDCK. Briefly: Induction of intracellular calcium level in MDCK cells at 25 to 100 uM by Fura-2 in presence of extracellular calcium. Format: functional, cell-based. The settings on record: Canis lupus familiaris. In short, it runs like this: as §2
Assay [17] deals with MDCK. The experiment in a line: Induction of intracellular calcium level in MDCK cells at 100 uM by Fura-2 in calcium free medium in presence of phospholipase C inhibitor U73122. The conditions noted are these: Canis lupus familiaris.
Assay [18] relates to MDCK. Briefly: Induction of intracellular calcium level in MDCK cells at 100 uM preincubated 220 secs by Fura-2 in calcium free medium in presence of endoplasmic reticulum Ca2+-ATPase inhibitor thapsigargin. It counts as functional, cell-based. The settings on record: Canis lupus familiaris. In short, it runs like this: as §3
For assay [19], the system named is MDCK. Briefly: Induction of intracellular calcium level in MDCK cells assessed as net peak value at 10 uM by Fura-2 in calcium free medium. Format: functional, Canis lupus familiaris. In short, it runs like this:
as §3

Assay [20] concerns MDCK. Briefly: Induction of intracellular calcium level in MDCK cells at 10 uM by Fura-2 in calcium free medium in presence of 10 uM U73343 inactive analogue of U73122 phospholipase C inhibitor. The conditions noted are these: Canis lupus familiaris. It counts as functional, cell-based. An outline of the steps:
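MDCK cells were trypsinized, recovered 1 h, then loaded with 2 μM fura-2/AM for 30 min at 25 °C. They were read in a stirred cuvette at 25 °C (0.5 million cells/mL) in Ca2+-free medium with 0.1 mM EGTA in place of CaCl2. Ex 340/380 nm, em 510 nm, 1 s intervals. Pretreatment was 2 μM U73122 or 10 μM U73343 before ATP. Kd 155 nM; n=5.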

With `C=CCSCC=C` [DIALLYL SULFIDE], the Activity result in the assay with MDCK [1] is “Dose-dependent effect”; in the assay on MDCK [2] it was 27.7%; in the assay on MDCK [3], 19%; with MDCK [4], 53.3%; in the assay on MDCK [5] it was 1.1%. Moreover, the 50% inhibitory concentration (IC50) in the assay with MDCK [1] turned out to be 3260 µM. For the same compound, the result with MDCK [6] (Canis lupus familiaris) was inactive.
As for `C=CCSSCC=C` [DIALLYLDISULFIDE], the Activity entry is “Dose-dependent effect” with MDCK [1]; 26.8% in the assay with MDCK [2]; 20% in the assay on MDCK [3]; 53.3% in the assay with MDCK [4]; 7.1% with MDCK [5]; 45.6% with MDCK [6]. Besides, the IC50 in the assay on MDCK [1] came out at 1820 µM.
`C=CCSSSCC=C` [ALLITRIDIN]: in the assay on MDCK [1], the concentration for half-maximal inhibition (IC50) was found to be 50 µM. The result in the assay with MDCK [7], in the assay with MDCK [8], in the assay with MDCK [9], with MDCK [11], in the assay with MDCK [14] and with MDCK [15] was Active. The outcome in the assay with MDCK [17] was Active. Also, the outcome in the assay on MDCK [10], in the assay on MDCK [12], in the assay on MDCK [13] and in the assay on MDCK [18] was inactive. Moreover, the Activity was 34.6% in the assay on MDCK [2]; 38.6% in the assay with MDCK [3]; 26.8% in the assay on MDCK [4]; “Dose-dependent effect” in the assay on MDCK [16]; 33.1% in the assay with MDCK [5].
Take `Nc1ncnc2c1ncn2[C@@H]1O[C@H](COP(=O)(O)OP(=O)(O)OP(=O)(O)O)[C@@H](O)[C@H]1O` [ADENOSINE TRIPHOSPHATE]: in the assay with MDCK [19], the Activity is recorded as 132 nM. In addition, the result with MDCK [20] was Active. Besides, the result in the assay on MDCK [17] was inactive.

Usually IC50 stands for the point on the concentration scale where inhibition reaches its midpoint.
